Assay type in all cases: functional, cell-based
Assay [1] addresses T1, Neuropeptide S receptor (Mus musculus) (UniProt Q8BZP8).
T1 sequence (whole entry): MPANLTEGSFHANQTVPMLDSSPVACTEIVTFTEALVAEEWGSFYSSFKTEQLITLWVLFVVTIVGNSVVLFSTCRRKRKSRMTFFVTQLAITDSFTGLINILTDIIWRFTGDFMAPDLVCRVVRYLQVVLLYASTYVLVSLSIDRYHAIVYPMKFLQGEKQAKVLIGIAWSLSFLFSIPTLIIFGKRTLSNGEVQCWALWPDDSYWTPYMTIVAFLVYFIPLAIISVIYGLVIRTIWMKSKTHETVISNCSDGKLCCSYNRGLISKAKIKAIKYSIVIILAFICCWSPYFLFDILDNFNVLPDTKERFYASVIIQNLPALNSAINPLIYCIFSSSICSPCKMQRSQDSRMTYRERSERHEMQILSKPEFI
Put plainly: Agonist activity at mouse NPSR expressed in HEK293 cells assessed as induction of calcium mobilization at up to 10 uM after 30 mins. The procedure, abridged:
(§1)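 HEK293 lines stably expressing human NPSR Ile107 or murine NPSR were grown in DMEM with 10% FBS, 2 mM L-glutamine and hygromycin B (100 mg/L) at 37 °C, 5% CO2. Cells were plated on poly-D-lysine wells and loaded with Fluo-4 AM (3 µM), probenecid 2.5 mM and 0.01% pluronic for 30 min at 37 °C. They were then read in HBSS/20 mM HEPES with probenecid and Brilliant Black on a FlexStation at 37 °C. Peak fluorescence change was taken as % baseline and fitted logistically for potency and maximal effect. Data are mean ± sem, n≥4 in duplicate.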

For assay [2], the target named is T2, Neuropeptide S receptor (Homo sapiens) (UniProt Q6W5P4).
T2 sequence (whole entry): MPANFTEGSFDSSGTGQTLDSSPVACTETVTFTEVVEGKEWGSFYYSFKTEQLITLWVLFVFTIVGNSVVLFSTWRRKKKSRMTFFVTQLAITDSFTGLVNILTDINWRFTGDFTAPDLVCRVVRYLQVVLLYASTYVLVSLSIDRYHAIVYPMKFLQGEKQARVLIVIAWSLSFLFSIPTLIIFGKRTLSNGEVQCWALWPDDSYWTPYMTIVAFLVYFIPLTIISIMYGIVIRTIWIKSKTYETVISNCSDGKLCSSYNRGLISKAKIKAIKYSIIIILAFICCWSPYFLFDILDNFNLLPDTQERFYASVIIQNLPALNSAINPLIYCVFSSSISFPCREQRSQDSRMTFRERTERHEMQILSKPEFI
The experiment in a line: (§2) Agonist activity at human NPSR Asn107 expressed in HEK293 cells assessed as induction of calcium mobilization after 30 mins. Summed up: (§3)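 HEK293 cells stably expressing human NPSR Asn107 were kept in DMEM with 10% FBS, 2 mM glutamine and zeocin (100 mg/L) at 37 °C, 5% CO2. Cells were seeded on poly-D-lysine plates and loaded next day with 3 µM Fluo-4 AM, 2.5 mM probenecid and 0.01% pluronic acid for 30 min at 37 °C. Assay buffer was HBSS with 20 mM HEPES, 2.5 mM probenecid and 500 µM Brilliant Black. Fluorescence was read on a FlexStation at 37 °C. Response was the maximal fluorescence change as % of baseline. Potency and maximal effect came from nonlinear regression, with mean ± sem of ≥4 experiments in duplicate.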
A general note: A change in cytosolic calcium serves as a functional read-out for many receptors and channels.

The target of assay [3] is T3, Neuropeptide S receptor (Homo sapiens, UniProt Q6W5P4). Described as §2. The procedure, abridged:
as §3

For assay [4], the target named is T2, Neuropeptide S receptor (Homo sapiens). Put plainly: (§4) Agonist activity at human NPSR Ile107 expressed in HEK293 cells assessed as induction of calcium mobilization after 30 mins. Summed up: as §1
In assay [5] the target is T3, Neuropeptide S receptor. The assay is described as §4. Summed up: as §1
Assay [6] has as its target T2, Neuropeptide S receptor (Homo sapiens). Put plainly: Agonist activity at human NPSR Ile107 expressed in HEK293 cells assessed as induction of calcium mobilization after 30 mins relative to control. Summed up:
as §1

The target is the same in assay [7]. Put plainly: Agonist activity at human NPSR Asn107 expressed in HEK293 cells assessed as induction of calcium mobilization after 30 mins relative to control. Summed up:
as §3

Assay [8] addresses T1, Neuropeptide S receptor (Mus musculus). Put plainly: Agonist activity at mouse NPSR expressed in HEK293 cells assessed as induction of calcium mobilization after 30 mins relative to control. The procedure, abridged: as §1
Assay [9] shares this target. The experiment in a line: (§5) Agonist activity at mouse NPSR expressed in HEK293 cells assessed as induction of calcium mobilization after 30 mins. Summed up: as §1
The target of assay [10] is T4, Neuropeptide S receptor (Mus musculus, UniProt Q8BZP8).
T4 sequence (Q8BZP8 whole entry): T1 sequence (whole entry)
The description is as §5. The procedure, abridged:
as §1

Active and inactive are the calls of the source. The calls are words filed in the database; no cut-off is given here.

The pEC50 is the negative decadic logarithm of the EC50, by convention in mol/L. As usually defined, the Emax is the greatest response seen or fitted, relative to the assay's reference. By EC50 is commonly meant the concentration that produces a half-maximal response.

For `O=C(NCc1ccc(F)cc1)N1CCN2C(=O)OC(c3ccccc3)(c3ccccc3)C2C1` (single isomer, unassigned), the outcome in [1] was inactive.

As to `O=C(NCc1ccc(F)cc1)N1CCN2C(=O)OC(c3ccccc3)(c3ccccc3)[C@@H]2C1`, the result in [1] was inactive.

On to “H-SFRNGVGTGMKKTSFQRAKS-OH [NEUROPEPTIDE S]”, for which the Activity entry in assay [2] and in [4] was “Dose-dependent effect” each time. Also, the values for the pEC50 at Neuropeptide S receptor [3] and at Neuropeptide S receptor [5] were 9.07 and 9.17, respectively. Besides, the results for the Emax in assay [6] and in [7] were 333% and 316%, respectively.

As to H-SFRNGVGSGAKKTSFRRAKQ-OH, in [8], the Emax was 250%. In addition, the Activity result in assay [9] is “Dose-dependent effect”. Besides, the EC50 at Neuropeptide S receptor [10] is 1.07 nM.

Regarding `O=C(NCc1ccc(F)cc1)N1CCN2C(=O)OC(c3ccccc3)(c3ccccc3)[C@H]2C1`, the outcome in [1] was inactive.

For the origin of these results see ChEMBL document CHEMBL1764996, “Synthesis and separation of the enantiomers of the neuropeptide S receptor antagonist (9R/S)-3-oxo-1,1-diphenyl-tetrahydro-oxazolo[3,4-a]pyrazine-7-carboxylic acid 4-fluoro-benzylamide (SHA 68)” (J Med Chem, 2011).
